Laboratory results: ChEMBL document CHEMBL5724801, “EUbOPEN Chemogenomics Library - Multiplex” (2024)
“And” between values parts separate entries of the source, which are not always exact repeats. Identical values can stand only once.

Test system: Fibroblast
Assay: Multiplex assay against human fibroblast
Type: toxicity, cell-based
Details: 12 h, 1 µM, compound concentration 1 uM
Outline: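 At seeding, live cells were stained with Hoechst33342, BioTracker Green Microtubule Cytoskeleton Dye, MitoTracker Red and Annexin V Alexa Fluor 680. After compound addition they were imaged on a CQ1 microscope at 37°C and 5% CO2, and CellPathfinder machine-learning gating sorted them into Hoechst high-intensity objects or normal cells, with normal cells further split into healthy, pyknosed or fragmented nuclei and pyknosed cells into mitotic or apoptotic. Tubulin, mitochondrial-mass and membrane-permeability phenotypes are given as per cents of cells with healthy nuclei.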

Compound | Population Apoptotic (%) | Population Fragmented Nuclei (%) | Population Healthy Nuclei (%) | Population Hoechst High Intensity Objects (%) | Population Mitochondria Different-Phenotype (%) | Population Mitotic Cells (%) | Population Normal (%) | Population Pyknosed Nuclei (%) | Population Tubulin-Different-Phenotype (%) | Total Cell Count
CN1CCN2c3ccccc3Cc3ccccc3C2C1.Cl (centres undefined) [MIANSERIN HYDROCHLORIDE] | 55% and 38% | 28% and 27% | 56% and 50% | 2% and 4% | 0% and 5% | 45% and 61% | 97% and 95% | 14% and 22% | 31% and 56% | 138 and 119
CCNC1(C(N)=O)CCN(c2ncnc3c2nc(-c2ccccc2Cl)n3-c2ccc(Cl)cc2)CC1 [OTENABANT] | 26% and 37% | 19% and 25% | 63% and 48% | 6% and 2% | 7% and 10% | 73% and 62% | 93% and 97% | 17% and 26% | 44% and 50% | 161 and 156

Same assay, conditions: 12 h, 1 µM, compound concentration 1 uM

Compound | Population Membrane Permeable-Phenotype (%)
CCNC1(C(N)=O)CCN(c2ncnc3c2nc(-c2ccccc2Cl)n3-c2ccc(Cl)cc2)CC1 [OTENABANT] | 1% and 6%

Same assay, conditions: 12 h, 10 µM, compound concentration 10 uM

Compound | Population Apoptotic (%) | Population Fragmented Nuclei (%) | Population Healthy Nuclei (%) | Population Hoechst High Intensity Objects (%) | Population Membrane Permeable-Phenotype (%) | Population Mitochondria Different-Phenotype (%) | Population Mitotic Cells (%) | Population Normal (%) | Population Pyknosed Nuclei (%) | Population Tubulin-Different-Phenotype (%)
CN1CCN2c3ccccc3Cc3ccccc3C2C1.Cl (centres undefined) [MIANSERIN HYDROCHLORIDE] | 55% and 33% | 15% and 24% | 68% and 48% | 5% and 6% | 1% and 3% | 3% and 7% | 44% and 66% | 94% and 93% | 15% and 27% | 14% and 40%
CCNC1(C(N)=O)CCN(c2ncnc3c2nc(-c2ccccc2Cl)n3-c2ccc(Cl)cc2)CC1 [OTENABANT] | 57% and 40% | 22% and 30% | 64% and 48% | 4% and 3% | 0% and 12% | 16% and 18% | 42% and 59% | 95% and 96% | 12% and 21% | 90% and 87%

Same assay, conditions: 12 h, 10 µM, compound concentration 10 uM

Compound | Total Cell Count
CN1CCN2c3ccccc3Cc3ccccc3C2C1.Cl (centres undefined) [MIANSERIN HYDROCHLORIDE] | 126 and 116
CCNC1(C(N)=O)CCN(c2ncnc3c2nc(-c2ccccc2Cl)n3-c2ccc(Cl)cc2)CC1 [OTENABANT] | 170 and 216

Same assay, conditions: 24 h, 1 µM, compound concentration 1 uM

Compound | Population Apoptotic (%) | Population Fragmented Nuclei (%) | Population Healthy Nuclei (%) | Population Hoechst High Intensity Objects (%) | Population Membrane Permeable-Phenotype (%) | Population Mitochondria Different-Phenotype (%) | Population Mitotic Cells (%) | Population Normal (%) | Population Pyknosed Nuclei (%) | Population Tubulin-Different-Phenotype (%)
CN1CCN2c3ccccc3Cc3ccccc3C2C1.Cl (centres undefined) [MIANSERIN HYDROCHLORIDE] | 52% and 36% | 32% and 30% | 55% and 50% | 2% and 3% | 0% and 6% | 2% and 1% | 47% and 63% | 97% and 96% | 12% and 19% | 29% and 53%
CCNC1(C(N)=O)CCN(c2ncnc3c2nc(-c2ccccc2Cl)n3-c2ccc(Cl)cc2)CC1 [OTENABANT] | 26% and 34% | 17% and 27% | 66% and 43% | 4% and 5% | 0% and 9% | 8% and 14% | 73% and 65% | 95% and 94% | 15% and 29% | 44% and 57%

Same assay, conditions: 24 h, 1 µM, compound concentration 1 uM

Compound | Total Cell Count
CN1CCN2c3ccccc3Cc3ccccc3C2C1.Cl (centres undefined) [MIANSERIN HYDROCHLORIDE] | 143 and 119
CCNC1(C(N)=O)CCN(c2ncnc3c2nc(-c2ccccc2Cl)n3-c2ccc(Cl)cc2)CC1 [OTENABANT] | 154 and 155

Same assay, conditions: 24 h, 10 µM, compound concentration 10 uM

Compound | Population Apoptotic (%) | Population Fragmented Nuclei (%) | Population Healthy Nuclei (%) | Population Hoechst High Intensity Objects (%) | Population Membrane Permeable-Phenotype (%) | Population Mitochondria Different-Phenotype (%) | Population Mitotic Cells (%) | Population Normal (%) | Population Pyknosed Nuclei (%) | Total Cell Count
CN1CCN2c3ccccc3Cc3ccccc3C2C1.Cl (centres undefined) [MIANSERIN HYDROCHLORIDE] | 61% and 48% | 14% and 31% | 73% and 47% | 5% and 4% | 0% and 10% | 1% and 5% | 38% and 52% | 95% | 11% and 20% | 120 and 127
CCNC1(C(N)=O)CCN(c2ncnc3c2nc(-c2ccccc2Cl)n3-c2ccc(Cl)cc2)CC1 [OTENABANT] | 54% | 22% and 37% | 64% and 48% | 2% and 5% | 0% and 7% | 37% and 30% | 45% | 97% and 94% | 12% and 13% | 174 and 235

Same assay, conditions: 24 h, 10 µM, compound concentration 10 uM

Compound | Population Tubulin-Different-Phenotype (%)
CCNC1(C(N)=O)CCN(c2ncnc3c2nc(-c2ccccc2Cl)n3-c2ccc(Cl)cc2)CC1 [OTENABANT] | 96% and 88%

Same assay, conditions: 48 h, 1 µM, compound concentration 1 uM

Compound | Population Apoptotic (%) | Population Fragmented Nuclei (%) | Population Healthy Nuclei (%) | Population Hoechst High Intensity Objects (%) | Population Membrane Permeable-Phenotype (%) | Population Mitochondria Different-Phenotype (%) | Population Mitotic Cells (%) | Population Normal (%) | Population Pyknosed Nuclei (%) | Population Tubulin-Different-Phenotype (%)
CN1CCN2c3ccccc3Cc3ccccc3C2C1.Cl (centres undefined) [MIANSERIN HYDROCHLORIDE] | 78% and 46% | 35% and 36% | 55% and 51% | 2% and 3% | 0% and 3% | 2% and 10% | 21% and 53% | 97% and 96% | 9% and 11% | 35% and 50%
CCNC1(C(N)=O)CCN(c2ncnc3c2nc(-c2ccccc2Cl)n3-c2ccc(Cl)cc2)CC1 [OTENABANT] | 68% and 59% | 18% and 33% | 69% and 42% | 8% and 5% | 0% and 13% |  | 31% and 40% | 91% and 94% | 12% and 23% | 41% and 72%

Same assay, conditions: 48 h, 1 µM, compound concentration 1 uM

Compound | Total Cell Count
CN1CCN2c3ccccc3Cc3ccccc3C2C1.Cl (centres undefined) [MIANSERIN HYDROCHLORIDE] | 151 and 116
CCNC1(C(N)=O)CCN(c2ncnc3c2nc(-c2ccccc2Cl)n3-c2ccc(Cl)cc2)CC1 [OTENABANT] | 167 and 143

Same assay, conditions: 48 h, 10 µM, compound concentration 10 uM

Compound | Population Apoptotic (%) | Population Fragmented Nuclei (%) | Population Healthy Nuclei (%) | Population Hoechst High Intensity Objects (%) | Population Membrane Permeable-Phenotype (%) | Population Mitochondria Different-Phenotype (%) | Population Mitotic Cells (%) | Population Normal (%) | Population Pyknosed Nuclei (%) | Population Tubulin-Different-Phenotype (%)
CN1CCN2c3ccccc3Cc3ccccc3C2C1.Cl (centres undefined) [MIANSERIN HYDROCHLORIDE] | 57% and 38% | 15% and 29% | 71% and 55% | 5% and 3% | 0% and 10% | 2% and 1% | 42% and 61% | 94% and 96% | 12% and 14% | 16% and 37%
CCNC1(C(N)=O)CCN(c2ncnc3c2nc(-c2ccccc2Cl)n3-c2ccc(Cl)cc2)CC1 [OTENABANT] | 78% and 61% | 30% and 46% | 61% and 47% | 8% and 2% | 0% and 7% | 49% and 26% | 21% and 38% | 91% and 97% | 8% and 6% | 92% and 89%

Same assay, conditions: 48 h, 10 µM, compound concentration 10 uM

Compound | Total Cell Count
CN1CCN2c3ccccc3Cc3ccccc3C2C1.Cl (centres undefined) [MIANSERIN HYDROCHLORIDE] | 115 and 125
CCNC1(C(N)=O)CCN(c2ncnc3c2nc(-c2ccccc2Cl)n3-c2ccc(Cl)cc2)CC1 [OTENABANT] | 187 and 299
